Sampled rows, rich in hits. Any-hit rate of the full collection: about 2.3%.
PLC-gamma1 inh – PLC-gamma1 enzyme inhibitors, primary screen, biochemical, fluorescence, purified enzyme; AID 720700, 2013; 1-phosphatidylinositol 4,5-bisphosphate phosphodiesterase gamma-1 (Homo sapiens), P19174; actives 0.84% (n = 370,000); fluorogenic substrate; inhibition, % at 12.2 µM
PLC-beta3 inh – human PLC-beta3 inhibitors, primary screen, biochemical, fluorescence. 1-phosphatidylinositol 4,5-bisphosphate phosphodiesterase beta-3 (Homo sapiens), Q01970. Purified PLC-beta3, fluorogenic substrate. inhibition, % at 12.2 µM. actives 0.18% (n = 370,000). AID 720704, 2013; in the data active = inhibition above about 11%;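 note: 0% = median of compound wells on plate and 100% = full blocker control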
Tb MetRS inh – T. brucei MetRS inhibitors, primary screen, biochemical, luminescence; methionyl-tRNA synthetase (Trypanosoma brucei brucei); purified T. brucei MetRS, ATP depletion, Kinase-Glo luminescence; inhibition, % at 11.9 µM; actives 0.4% (n = 360,000); AID 624268, 2012;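 active = inhibition above a per-plate cutoff of the control wells' mean inhibition plus 3 SD, cut at about 5.5% in these data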;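 note: 0% = DMSO wells median and 100% = median of wells with control inhibitor compound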
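Assay system: T. brucei methionyl-tRNA synthetase, purified | Medium: HEPES buffer with MgCl2, KCl, DTT, spermine, BSA, pyrophosphatase | Compound: 11.9 µM single point | Incubation: 15 min enzyme-compound preincubation, 2 h reaction, 10 min detection, 25 °C | Measured by: Kinase-Glo luciferase luminescence reporting remaining unconsumed ATP | Measure: % inhibition normalized to control-well medians | Replication: Singlicate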
ADAM10 inh – human ADAM10 inhibitors, primary screen, biochemical, QFRET, HTS | Disintegrin and metalloproteinase domain-containing protein 10 (Homo sapiens), O14672 | recombinant ADAM10, EDANS/DABCYL FRET peptide cleavage, 3 h | inhibition, % at 7 µM | actives 0.62% (n = 370,000) | AID 720582, 2013;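 active = inhibition above a per-campaign cutoff equal to the mean of compounds falling between control-based bounds plus 3 SD, cut at about 20% in these data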;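 note: 0% = DMSO wells while the 100% control is not disclosed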
ADAM17 inh – ADAM17 inhibitors, primary screen, biochemical, QFRET; actives 0.83% (n = 370,000); Disintegrin and metalloproteinase domain-containing protein 17 (Homo sapiens), P78536; inhibition, % at 6.95 µM; AID 720648, 2013; recombinant ADAM17, EDANS/DABCYL FRET peptide cleavage;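 active = inhibition above the mean of compounds lying between control limits plus 3 SD, set per campaign, cut at about 8.5% in these data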;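 note: 0% = DMSO-only wells as the low control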
Target sequence (P78536 215-824 limits assumed): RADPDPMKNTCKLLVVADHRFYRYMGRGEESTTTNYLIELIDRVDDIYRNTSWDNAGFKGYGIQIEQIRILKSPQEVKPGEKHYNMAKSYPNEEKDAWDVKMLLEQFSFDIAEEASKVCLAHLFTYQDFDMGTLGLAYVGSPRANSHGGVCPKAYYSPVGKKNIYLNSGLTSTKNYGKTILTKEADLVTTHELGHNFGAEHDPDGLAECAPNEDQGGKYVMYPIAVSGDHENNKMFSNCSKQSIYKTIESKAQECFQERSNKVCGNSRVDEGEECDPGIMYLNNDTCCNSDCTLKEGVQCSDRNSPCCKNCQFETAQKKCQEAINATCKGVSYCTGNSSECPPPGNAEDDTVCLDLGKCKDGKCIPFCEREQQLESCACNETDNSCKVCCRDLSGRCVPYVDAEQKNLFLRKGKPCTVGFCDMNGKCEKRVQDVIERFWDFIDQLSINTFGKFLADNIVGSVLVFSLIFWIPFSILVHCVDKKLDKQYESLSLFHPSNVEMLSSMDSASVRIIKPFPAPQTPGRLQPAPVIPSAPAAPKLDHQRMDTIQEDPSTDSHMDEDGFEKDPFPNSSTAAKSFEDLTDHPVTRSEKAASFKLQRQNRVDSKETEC
PLCg1 ctr – PLC-gamma1 enzyme inhibitors, counter-screen for PLC-beta3 inhibitor project, biochemical, fluorescence; actives 3.1% (n = 3,300); shares compounds with PLC-gamma1 inh; inhibition, % at 12.3 µM; purified PLC-gamma1, fluorogenic substrate; AID 743258, 2014
PLCbeta3 conf – PLC-beta3 inhibitor confirmation, biochemical, fluorescence, purified enzyme; shares compounds with PLC-gamma1 inh; fluorogenic substrate fluorescence; inhibition, % at 12.3 µM; actives 1% (n = 3,300); AID 743261, 2014; in the data active = inhibition above about 11%
The depositor's hits bear a star; x = not tested or not shown; ! = not active in a repeat. Cut-off read from the data, not from the text of the source, unless noted: active = inhibition above about 9.5%; inactive = the rest.

SMILES	PLC-gamma1 inh	PLC-beta3 inh	Tb MetRS inh	ADAM10 inh	ADAM17 inh	PLCg1 ctr	PLCbeta3 conf
C/C(=N\NC(=O)c1cccnc1)c1ccc(OC2OCCOC2Oc2ccc(/C(C)=N/NC(=O)c3cccnc3)cc2)cc1 (stereo unspecified)	-2	-2	-1	-7	-4	x	x
O=C(c1cc(=O)[nH]c2ccccc12)N1CC=C(c2ccccc2)CC1	-21	-18	0	-40	-12	x	x
CCOc1ccc(CCNC(=O)C2CCCN(S(C)(=O)=O)C2)cc1OCC (stereo unspecified)	3	13*	-1	7	1	-1	-2
CCOC(=O)C1CCCN(C(=O)c2ccccc2NS(=O)(=O)c2ccc(F)cc2)C1 (stereo unspecified)	0	2	0	-6	-5	x	x
CC(C)CC(=O)Nc1ccc2c(c1)nc(CCN1CCOCC1)n2C	-4	-1	-1	-41	-14	x	x
O=C(O)c1ccc([N+](=O)[O-])cc1	13*	-3	0	9	2	-1	3
Cc1ccc([C@H]2N[C@]3(CCCN(Cc4ccco4)C3=O)[C@H]3C(=O)N(Cc4ccccc4)C(=O)[C@@H]23)cc1	12*	3	1	0	3	0	-4
CCOC(=O)c1c(S(=O)(=O)N(C)C2CCCCC2)c(C)n(C)c1C	9.9*	1	1	11	-4	-4	0
CC(C)OC(=O)CSc1nc2c(c(C3CC=CCC3)c1C#N)CCC2 (stereo unspecified)	9.6*	4	-1	2	1	-7	-6
CCCCC(O)(CCCC)C(=O)NN(C(=O)c1cccnc1Cl)c1ccccc1	4	-3	0	0	2	x	x
O=C(CN1CCN(c2ccccn2)CC1)Nc1ccc([N+](=O)[O-])cc1C(=O)Nc1ccccc1F	1	-5	0	7	-4	x	x
CC(=O)N[C@@H](Cc1c[nH]c2ccccc12)C(=O)OCC(=O)Nc1ccc2c(c1)OCO2	2	-2	0	-4	-3	x	x
CCOc1ccccc1NC(=O)COn1nnc2ccccc21	11*	4	-1	8	5	-4	-7
CCN(CC)C(=O)c1ncn2c1C(=O)NC[C@@H]2C	0	-4	x	-8	-4	x	x
COc1ccc(N(C(=O)COc2ccccc2)C2C=CS(=O)(=O)C2)c(OC)c1 (stereo unspecified)	14*	5	0	9	7	-5	-2
O=C1NC2(CCCCC2)N=C1c1ccc(F)cc1	7	-1	-1	-5	-8	x	x
O=C(c1nnsc1S(=O)(=O)c1ccc(Cl)cc1)N1CCOCC1	18*	7	0	9	-1	9	0
O=C1c2ccccc2C(c2nnnn2Cc2ccccc2)N1Cc1cccnc1 (stereo unspecified)	-1	2	0	-11	-8	x	x
Cc1ccc(S(=O)(=O)NCCC2=CCCCC2)cc1C(N)=O	7	-4	-1	-6	-1	x	x
CCCCNC(=O)NC(C(=O)OC)C12CC3CC(CC(C3)C1)C2 (stereo unspecified)	13*	4	0	13	4	-2	3
Cc1ccc(OCC(O)Cn2c(=N)n(Cc3ccccc3)c3ccccc32)cc1 (stereo unspecified)	2	2	-1	0	0	x	x
O=C1N=C2SCCN2/C1=C\c1ccccc1Cl	11*	-1	0	16	4	-8	-6
CC12CCC(=O)C=C1CCC1C2C(O)CC2(C)C1CCC2(O)C(=O)CO (stereo unspecified)	11*	-2	-1	-17	-6	-6	1
C[C@H](CO)N1C[C@H](C)[C@@H](CN(C)Cc2ccc(C(=O)O)cc2)Oc2c(NS(=O)(=O)c3cn(C)cn3)cccc2C1=O	3	0	0	-4	-4	x	x
CC(C)Cc1nnc(NC(=O)c2ccc(-n3cncn3)c([N+](=O)[O-])c2)s1	0	-1	1	-23	2	x	x
SMILES	PLC-gamma1 inh	PLC-beta3 inh	Tb MetRS inh	ADAM10 inh	ADAM17 inh	PLCg1 ctr	PLCbeta3 conf
COc1cccc(C(=O)NNC(=O)CCC(=O)O)c1	9.9*	-3	-1	0	7	-9	-5
Cn1c(CSCc2ccccc2Cl)nnc1SCC(=O)Nc1nccs1	15*	0	0	6	-4	-3	-1
CC(=O)c1c(C)nc2ccc([N+](=O)[O-])cc2c1-c1ccccc1	14*	5	0	14	8	0	2
N#Cc1ccccc1OCC(=O)NNC(=O)CCC1CCCC1	12*	1	0	4	6	-6	-3
Cn1cccc1C(=O)OCC(=O)Nc1cccc(S(=O)(=O)N2CCOCC2)c1	11*	0	0	13	0	-4	-1
C[C@]12CCC(=O)C=C1CC[C@@H]1[C@@H]2[C@@H](O)C[C@@]2(C)[C@H]1CC[C@]2(O)C(=O)CO	0	1	0	-2	-3	x	x
Nn1c(SCc2cn3cc(Cl)ccc3n2)nnc1-c1ccncc1	11*	-8	-1	2	4	-6	-3
Cc1ccc(Nc2nc(=O)c3cccnc3s2)cc1	11*	2	1	11	8	-6	-3
Cc1cc(Br)cc2c(C(=O)NCC3CCCO3)cc(-c3cccs3)nc12 (stereo unspecified)	12*	2	0	-9	1	-23	-31
O=C(NC1CCCC1)C(c1ccncc1)N(C(=O)c1csnn1)c1ccccc1 (stereo unspecified)	0	-12	0	-9	-5	x	x
COc1ccc(C(CCN(Cc2ccc(OC)c(OC)c2)C(C)=O)C(C)C)cc1 (stereo unspecified)	11*	-6	0	-3	-4	1	1
Cc1nnc(N/N=C/c2ccc([N+](=O)[O-])cc2)n1N	20*	9	1	4	-4	8	8
CCC(C)[C@H](NC(=O)[C@@H]1Cc2ccccc2CN1)C(=O)NCc1ccc(C)cc1 (stereo partly specified)	9.8*	-5	0	-7	7	0	-1
COc1ccc(OC)c(C(=O)c2c(C)oc3cc([N+](=O)[O-])c(O)c([N+](=O)[O-])c23)c1	5	-3	0	3	0	x	x
CCOC(=O)/C(C#N)=C/c1c(N2CCN(c3ccccc3)CC2)nc2ccccn2c1=O	-83	-120	0	-62	-24	x	x
